Source: ChEMBL document CHEMBL1799933, “Discovery of a selective allosteric M1 receptor modulator with suitable development properties based on a quinolizidinone carboxylic acid scaffold” (J Med Chem, 2011)
Calls of active or inactive are those of the source. The rule behind the calls is not given here.

Key:
[1] = Half life in rhesus monkey; assay type: ADME, organism-based, Macaca mulatta; conditions: in vivo
[2] = target: T1, Muscarinic acetylcholine receptor M1 (Homo sapiens) (UniProt P11229); assay: Agonist activity at human muscarinic M1 receptor expressed in CHONFAT cells assessed as enhancement of acetylcholine-induced calcium mobilization preincubated for 4 mins measured after 1 hr by FLIPR assay; assay type: functional, cell-based
T1 sequence (whole entry): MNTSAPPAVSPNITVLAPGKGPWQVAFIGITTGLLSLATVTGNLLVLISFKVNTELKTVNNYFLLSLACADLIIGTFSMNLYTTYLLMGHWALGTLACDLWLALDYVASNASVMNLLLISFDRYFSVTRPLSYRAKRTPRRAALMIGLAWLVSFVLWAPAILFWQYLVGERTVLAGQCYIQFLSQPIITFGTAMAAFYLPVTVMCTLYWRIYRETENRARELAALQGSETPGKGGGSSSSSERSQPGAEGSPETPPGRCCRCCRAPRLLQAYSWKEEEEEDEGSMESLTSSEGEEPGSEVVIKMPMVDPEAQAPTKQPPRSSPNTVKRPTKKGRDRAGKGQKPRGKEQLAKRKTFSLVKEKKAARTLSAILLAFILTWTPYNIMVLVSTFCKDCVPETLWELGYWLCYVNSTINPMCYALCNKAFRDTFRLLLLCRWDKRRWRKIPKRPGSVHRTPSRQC
Summary of the method: (§1)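 CHO-NFAT cells expressing the named muscarinic receptor (human M1–M4; rhesus, dog or rat M1 in CHO-K1) were plated at 25,000 cells/well and grown overnight at 37 °C, 6% CO2. Cells were loaded with 1 μM Fluo-4AM for 1 h, washed, and preincubated 4 min with serially diluted compound (final DMSO 0.67%). They were then stimulated 4 min with an EC20 of ACh, and Ca2+ flux was read by FLIPR384.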

[3] = target: T2, Muscarinic acetylcholine receptor M2 (Homo sapiens) (UniProt P08172); assay: Agonist activity at human muscarinic M2 receptor expressed in CHONFAT cells assessed as increase in acetylcholine-induced calcium mobilization at 10 uM preincubated for 4 mins measured after 1 hr by FLIPR assay; assay type: functional, cell-based; summary of the method: as §1
T2 sequence (whole entry): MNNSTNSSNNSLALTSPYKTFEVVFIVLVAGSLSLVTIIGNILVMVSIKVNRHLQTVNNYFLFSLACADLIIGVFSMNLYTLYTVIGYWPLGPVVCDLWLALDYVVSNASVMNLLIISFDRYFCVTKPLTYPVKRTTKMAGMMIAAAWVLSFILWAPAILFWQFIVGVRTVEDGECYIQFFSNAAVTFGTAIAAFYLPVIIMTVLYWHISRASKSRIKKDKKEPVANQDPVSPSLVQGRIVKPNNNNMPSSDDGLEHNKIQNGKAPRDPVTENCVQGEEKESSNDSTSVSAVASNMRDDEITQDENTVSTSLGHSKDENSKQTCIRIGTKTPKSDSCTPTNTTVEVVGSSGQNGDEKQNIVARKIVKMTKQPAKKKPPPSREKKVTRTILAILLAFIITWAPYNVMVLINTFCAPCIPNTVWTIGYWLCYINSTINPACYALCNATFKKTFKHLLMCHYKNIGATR

Mus musculus = assay: Antiamnesic activity against scopolamine-induced dementia in B6SJL mouse assessed as increase in freezing behavior at 30 mg/kg, ip after 24 hrs; assay type: functional, organism-based; design: dose 30 mg/kg
Summary of the method: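 Male B6SJL mice, 10 weeks old and naive (n = 12–16/group), were given compound IP in 5% beta-cyclodextrin and/or scopolamine 0.3 mg/kg in 0.9% saline 30 min before training. Training was 2 tone (3 kHz, 85 dB, 30 s)–footshock (0.5 mA, 1 s) pairings 2 min apart. Freezing in the same chamber was video-scored 24 h later.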

[4] = Ratio of drug level in brain to plasma of Sprague-Dawley rat at 10 mg/kg, po; assay type: ADME, organism-based; design: dose 10 mg/kg, route oral; conditions: read-out: BPR
Summary of the method: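 Rats dosed orally at 10 mpk. Plasma, brain and CSF sampled at 2 h and concentrations determined by bioanalysis.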

[5] = Clearance in rat at 3 mg/kg, po and 1 mg/kg, iv; assay type: ADME, organism-based; conditions: in vivo
Summary of the method: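 Rats (n = 2) dosed orally at 3 mg/kg and IV at 1 mg/kg. Interanimal variability under 20% for all values.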

[6] = Oral bioavailability in rhesus monkey; assay type: ADME, organism-based, Macaca mulatta; conditions: in vivo
[7] = target: T1, Muscarinic acetylcholine receptor M1 (Homo sapiens); assay: Agonist activity at human muscarinic M1 receptor expressed in CHONFAT cells assessed as increase in calcium mobilization at 10 uM preincubated for 4 mins measured after 1 hr by FLIPR assay; assay type: functional, cell-based
[8] = target: T1, Muscarinic acetylcholine receptor M1 (Homo sapiens); assay: Positive allosteric modulation of human muscarinic M1 receptor expressed in CHONFAT cells assessed as potentiation of acetylcholine-induced calcium mobilization at 0.1 uM preincubated for 4 mins measured after 1 hr by FLIPR assay relative to control; assay type: functional, cell-based
Summary of the method: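 CHO-NFAT cells expressing human M1, 25,000 cells/well, grown overnight at 37 °C, 6% CO2. Washed in HBSS with 20 mM Hepes, 2.5 mM probenecid, 0.1% BSA, then loaded with 1 μM Fluo-4AM for 1 h at 37 °C. Compound preincubated 4 min (final DMSO 0.67%), then serially diluted ACh added for 4 min. Ca2+ flux read by FLIPR384; fold leftward shift of the ACh dose-response curve.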

[9] = Lipophilicity, log P of the compound; assay type: physicochemical; conditions: octanol/water
[10] = Plasma protein binding in human serum by equilibrium dialysis method; assay type: ADME, cell-free; conditions: read-out: PPB (converted)
Summary of the method: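 Protein binding measured by equilibrium dialysis against rat or human serum.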

In the case of `N#CC1(c2ccccn2)CCN(Cc2cc(C(=O)O)c(=O)n3ccccc23)CC1` [MSD-M1PAM], the half-life [1] is reported as 216 min, the IP [2] is reported as 135 nM and the Activity [3] is reported as “inactive”. The Activity (Mus musculus) was “Active”, the Kp [4] was 0.23 and the clearance [5] was 13.5 mL/min/kg. The bioavailability [6] was 55%, the Activity [7] was “Active” and the fold change (FC) [8] was 3. The logP [9] was 0.15 and the fraction unbound [10] was 0.291.
